From the RNAGym collection of RNA variant scans (doi:10.1126/science.aae0568)
Variants at the floor of the assay were thinned out.

B1: tRNA (parent)
chain: GUUCCGUUGGCGUAAUGGUAACGCGUCUCCCUCCUAAGGAGAAGACUGCGGGUUCGAGUCCCGUACGGAACG

Variants of: B1
Assay: yeast fitness relative to wild type (ratio to wild type); higher = fitter; tRNA-Arg(CCU), competitive growth, 37 C, YPD
How it was run: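 Changes in genotype frequencies gave Darwinian fitness relative to wild type. Frequencies were read by 100-nucleotide paired-end sequencing of gene amplicons before and after pooled Saccharomyces cerevisiae strains, carrying tRNA-Arg(CCU) gene variants at the native locus, were competed in YPD at 37°C for 24 hours in six replicates. A genotype was kept only with ≥ 100 starting reads, and estimates < 0.5 were set to 0.5.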

**Q.** Which yeast fitness does the source give for GUUCAGUUGGCGUAAUGGUAACGCGUCUCUCUCCUAAGGAGAAGACUGCGGGUUCGAGUCCCGUACGGAACG here?
**A.** The yeast fitness was 0.693.

**Q.** Which yeast fitness does the source give for GUUCAGUUGGCGUAAUGGUAACGCGUCUCCCUCCUAAGGAGAAGAAUGCGGGUUCGAGUCCCGUACGGAACG here?
**A.** Its yeast fitness is 0.97.

**Q.** For GUUCAGUUGGCGUAAUGGUAACGCGUCUCCCUCCUAAGGAGAAGACUGCGGGUUCGAGUGCCGUAUAGAACG, which yeast fitness is on record?
**A.** Its yeast fitness is no more than 0.5.

**Q.** With GUUCAGUUGGCGUAAUGGUAACGCAUCUCCCUGCUAAGGAGAAGAAUGCGGGUUCGAGUCCCGUAAGGAACG as the variant, how does the yeast fitness read?
**A.** The yeast fitness was no more than 0.5.

**Q.** Which yeast fitness does the source give for GUUCAGUUAGCGUAAUGGUAACGCGUCUCCCUCCUAAGGAAAAGACUGCGGGUUCGAGUCCCGAACGGAACG here?
**A.** Its yeast fitness is no more than 0.5.

**Q.** Which yeast fitness does the source give for GUUCAGUUGGCAUAAUGGUAACGCGUCUCCCUUCUAAGGAGAAGACUGCGGGUUCGAGUCCCGUACGGAACG here?
**A.** The yeast fitness was no more than 0.5.

**Q.** Which yeast fitness does the source give for GUUCAGUUGGCGUAAUGAUAACGCAUCUCCUUCCUAAGGAGAAGACCGCGGGUUCGAGUCUCGUACGGAACG here?
**A.** Its yeast fitness is no more than 0.5.

**Q.** With GUUCAGUUGGCGUAAUGCUAACGCGUCUCCCUCCUAAGGAGAAGCCUGCGGGUUCGAGUCCCGUACGAAGCG as the variant, how does the yeast fitness read?
**A.** The yeast fitness was no more than 0.5.

**Q.** Which yeast fitness does the source give for GUUCAGUUGGCGUAAUGGUAACCCGUCUCCCUCCUAAGGAGAAGACUGCGGGUUCGAGUCCCGUGCGGAACG here?
**A.** Its yeast fitness is 0.532.

**Q.** Which yeast fitness does the source give for GUUCAGUUGCCAUAAUGGUAACACGUCUCCCUCCUAAGGAGAAGACUGCGGGUUCGAGUCCCGUACGGAACG here?
**A.** The yeast fitness was no more than 0.5.

**Q.** Which yeast fitness does the source give for GUUCAGUUGGCGUAAUGGUAACGCGUCUCUCUCCUAAGGAGAAGACUGCGGAUUCGAGUCCCGUACGGAACG here?
**A.** Its yeast fitness is no more than 0.5.

**Q.** For GUUCAGUUGGCGUAAUGGUAAGGCGUGUCCCUCCUUAGGCGAAGACUGCGGGUUCGUGUCCCGUAUGGAACG, which yeast fitness is on record?
**A.** The yeast fitness was no more than 0.5.

**Q.** For GUUCAGUUGGCGUAAUGGUAACGCGUCUCCCUGUUAAGGAGAAGACUGCGGGUUCGAGUCCCGUACGGAACG, which yeast fitness is on record?
**A.** The yeast fitness was no more than 0.5.

**Q.** Which yeast fitness does the source give for GUUCAGUUGGCGUAAUCGUAACGCGUCUCCCUCCUAAGGAGCAGACUGCGGGUUCGCGUCCCGUACGGAACG here?
**A.** The yeast fitness was no more than 0.5.

**Q.** For GUUCAGUUGGCCUAAUGGUAACGCGUCUCCCUCCUAAGGAGAAGACUGCGGGUUCGAGUCCCGUACGGAACG, which yeast fitness is on record?
**A.** Its yeast fitness is 0.746.

**Q.** With GUUCAGUUGCCGUAAUGGUAACGGGUCUCCCUCCUAAGGAGAAGACUGCGGGUUCGAGUCCCGUACGGAACG as the variant, how does the yeast fitness read?
**A.** Its yeast fitness is no more than 0.5.

**Q.** With GUUCAGUUGGCGUAAUGGUAACGCGUGUCCCUCCUAAGGAGAAGACCGCGGGUUCGAGUCCCGUACGGAUCG as the variant, how does the yeast fitness read?
**A.** The yeast fitness was 0.578.

**Q.** For GUUCAGUUGGCGUAAUGGUAACGCGUUUCCGUCCUAAGGAGACGACUGGGGCUUCGAGACCCGUACGGAACG, which yeast fitness is on record?
**A.** The yeast fitness was no more than 0.5.

**Q.** For GUUCAGUUGGCGUAAUGGUAACGGGUCUCCCUCCUGAGGAGAAGACUGCGGGUUCGAGUCCCGUUCGGAACG, which yeast fitness is on record?
**A.** The yeast fitness was no more than 0.5.

**Q.** For GUUCAGUUGGCGUAAUGGUAAUGCGUCUCCCUCCUAAGGAGAAGACUGAGGGUUCGAGUCCUGUACGGAACG, which yeast fitness is on record?
**A.** The yeast fitness was no more than 0.5.

**Q.** For GUUCAGUUGGCGUAAUGGUAACGCGUAUCCCUCCUAAGGAGAAGACUGCGGGUUCGAGUCCCGUACGGAACG, which yeast fitness is on record?
**A.** Its yeast fitness is 0.936.

**Q.** With GUUCAGUUGGCGUAAUGGUAAAGCGUCUCCCUCCUAAGGAGAAGACUGCCGGUUCGAAUCCCGUACGGCACG as the variant, how does the yeast fitness read?
**A.** Its yeast fitness is 0.607.

**Q.** For GUUCAGUUGGCGUAAUGGUAACGCGUCUCACUCCUAAGGAGAUGACUGCGGGUUCGGGUCCCGUACGGAACG, which yeast fitness is on record?
**A.** Its yeast fitness is no more than 0.5.

**Q.** With GUUCAGUUGGCGUAAUGGUAACGCGUCUCCCUACUAAGCAGAAGACUGCGCGUUCGAGUCCUGUACGGCACG as the variant, how does the yeast fitness read?
**A.** The yeast fitness was no more than 0.5.

**Q.** With GUUCAGUUGGCGUAAUGCUAACGCGUCUCCCUCCUAAGGAGAAGAUUGCGGGUUCGAGUCCCGUACGGAACG as the variant, how does the yeast fitness read?
**A.** The yeast fitness was 0.557.

**Q.** For GUUCACUUGACGUAAUGGUAACGCGUCUCCCUCCUAAGGAGCAGACUGCGGGUUCGAGUCCCGUACGGAACG, which yeast fitness is on record?
**A.** Its yeast fitness is no more than 0.5.

**Q.** With GUUCAGUUGGCGUAAUGGUAACGCGUCUCCCUCCUAAGGAGAAGACUGCGGGUUCGAGUCCGGUAAGGAACG as the variant, how does the yeast fitness read?
**A.** Its yeast fitness is no more than 0.5.

**Q.** With GUUCAGUUGGCGUAAUGGUAACGCGUCUCCCUCCUAAGGAGAAGACUGCGGGUUCGAGUUCCGUACGGAGCG as the variant, how does the yeast fitness read?
**A.** Its yeast fitness is no more than 0.5.

**Q.** With GUUCAGUUGGCGUAAUGGUAACGUGUCUCCCUCCUAGGGGGUAGACUGUGGGUUCGAGUCCCGUACGGAACG as the variant, how does the yeast fitness read?
**A.** The yeast fitness was no more than 0.5.

**Q.** For GUUCAGUUGGCGUAAUGCUAACGCGUCUCCCUCCGAAGGAGAAGACUGCGGGUUCGCGUCCCGAACGGAACG, which yeast fitness is on record?
**A.** The yeast fitness was no more than 0.5.

**Q.** For GUUCAGUUGGCGUAAUGGUAACGCGUCUUCCUCCUAAGGAGAAGACUGCGGGUUCGGGCCCCGUACGGAACG, which yeast fitness is on record?
**A.** The yeast fitness was no more than 0.5.

**Q.** With GUUCAGUUGGCGUAAUGGUAACGCGUCUGCCUCCUAAGGAGAAGACUGCGGGUUCGAGUCACGUACGGAACG as the variant, how does the yeast fitness read?
**A.** Its yeast fitness is no more than 0.5.

**Q.** For GUUCAGUUGGCGUAAUGGUAACGCGUCUCCCUCCUAAGGAGAAGACUGCGGGUUCGAGUUGCGUACGGAACG, which yeast fitness is on record?
**A.** Its yeast fitness is no more than 0.5.

**Q.** For GUUCAAAUGGCGUAAUGGUAACGCGUCUCCCUCCUAAGGAGAUAAAUGCGGGUUCGAGUCCCGUACGGAACG, which yeast fitness is on record?
**A.** Its yeast fitness is 0.691.

**Q.** Which yeast fitness does the source give for GUUCAGUUGGCGUAAUGGUAACGCGUCUCCCUCCUAAGGAGAAGACUGCGGGUUCGAGUGCCGUACGGAACG here?
**A.** The yeast fitness was 0.551.

**Q.** For GUUCAGUUGGCGUAAUGGUAACGCGUCUCACUCCUAAGGAGAAAACUGCGGGUUCGAGUCCCGUACGGAACG, which yeast fitness is on record?
**A.** Its yeast fitness is 0.584.

**Q.** With GUUCAGUUGGCGUAAUGGUAACGCGUCUGCCUCCUAAGGAGAGGACUGCGGGUUCGAGUCCCGUACGGAACG as the variant, how does the yeast fitness read?
**A.** Its yeast fitness is no more than 0.5.
